Data: ChEMBL document CHEMBL2417530, “Coumarin derivatives protect against ischemic brain injury in rats” (Eur J Med Chem, 2013)

Tests used:
[1] = Cytotoxicity against rat PC12 cells assessed as cell proliferation at 10 uM by MTT assay relative to control; assay type: cell-based, PC-12; conditions: read-out: Activity
Procedure, shortened: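 PC12 cells were grown in DMEM with 5% FBS, 5% horse serum and 2 mM glutamine at 37 °C, 5% CO2. They were seeded at 5×10^3 cells/well for 24 h, then exposed to 10 µM compound in full medium. Viability was read by MTT (5 mg/mL, 4 h) at 570 nm as % of control absorbance; n = 3.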

PC-12 = assay: Neuroprotective activity in rat PC12 cells assessed as attenuation of oxygen-glucose deprivation-induced cellular damage at 10 uM by MTT assay relative to control; assay type: functional
Procedure, shortened: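 PC12 cells were seeded at 5×10^3/well for 24 h. OGD insult was low-glucose medium plus 5 mM sodium dithionite for 24 h, given together with 10 µM compound. MTT (5 mg/mL) was added for 4 h and absorbance read at 570 nm. Viability was expressed as % of full-medium control; n = 3.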

| SMILES | viability at 10 µM [1] | Activity (PC-12) |
| --- | --- | --- |
| Cc1c(N2CCN(C)CC2)c(=O)oc2cc(O)cc(OCCN3CCCCC3)c12 | 144% | 24.9% |
| Cc1c(N2CCN(C(=O)Nc3ccc(C(C)C)cc3)CC2)c(=O)oc2cc(O)cc(O)c12 | 97.3% | 46.3% |
| Cc1c(N2CCN(C(=O)NCc3ccccc3)CC2)c(=O)oc2cc(O)cc(O)c12 | 102% | 49.6% |
| Cc1c(N2CCN(C)CC2)c(=O)oc2cc(OCCN3CCCCC3)ccc12 | 95.4% | 45.3% |
| Cc1c(N2CCN(C)CC2)c(=O)oc2cc(O)cc(OCCCCl)c12 | 197% | 36.3% |
| Cc1c(N2CCN(C(=O)Nc3ccc(OC(F)(F)F)cc3)CC2)c(=O)oc2cc(O)cc(O)c12 | 99.5% | 48.7% |
| Cc1c(N2CCN(C)CC2)c(=O)oc2cc(O)cc(OCCNS(C)(=O)=O)c12 | 103% | 40.3% |
| CC(=O)Nc1ccc(S(=O)(=O)N2CCN(c3c(C)c4c(O)cc(O)cc4oc3=O)CC2)cc1 | 98.1% | 44.5% |
| Cc1c(N2CCN(C)CC2)c(=O)oc2cc(O)cc(OCc3nccs3)c12 | 108% | 54.7% |
| Cc1c(N2CCN(C)CC2)c(=O)oc2cc(O)cc(OCC3CC3)c12 | 184% | 37.7% |
| COc1cc(O)c2c(C)c(N3CCN(C)CC3)c(=O)oc2c1 | 99.8% | 46.1% |
| Cc1c(N2CCN(C(=O)/C=C/c3ccccc3)CC2)c(=O)oc2cc(O)cc(O)c12 | 104% | 45.9% |
| Cc1c(N2CCN(C)CC2)c(=O)oc2cc(O)cc(OCCc3ccccn3)c12 | 152% | 48.2% |
| Cc1c(N2CCN(C)CC2)c(=O)oc2cc(O)cc(OC3CCN(C)CC3)c12 | 139% | 19.9% |
| Cc1c(N2CCN(C)CC2)c(=O)oc2cc(O)cc(OC3CCCC3)c12 | 181% | 33.8% |
| Cc1c(N2CCN(C)CC2)c(=O)oc2cc(OCCc3cccs3)ccc12 | 110% | 43.7% |

| SMILES | viability at 10 µM [1] | Activity (PC-12) |
| --- | --- | --- |
| Cc1c(N2CCN(C)CC2)c(=O)oc2cc(O)cc(OCCNC(=O)OC(C)(C)C)c12 | 132% | 23.4% |
| COc1ccc(COc2ccc3c(C)c(N4CCN(C)CC4)c(=O)oc3c2)cc1 | 136% | 44.2% |
| COc1cc(OC)c2c(C)c(N3CCN(C)CC3)c(=O)oc2c1 | 100% | 49.6% |
| CCCCCCCNC(=O)N1CCN(c2c(C)c3c(O)cc(O)cc3oc2=O)CC1 | 99.3% | 43.4% |
| Cc1c(N2CCN(C(=O)CCl)CC2)c(=O)oc2cc(O)cc(O)c12 | 97.4% | 48.1% |
| Cc1c(N2CCN(C)CC2)c(=O)oc2cc(O)cc(OC3CCOC3)c12 (configuration not stated) | 107% | 52% |
| CCC(CC)CN1CCN(c2c(C)c3c(O)cc(O)cc3oc2=O)CC1 | 102% | 49.5% |
| Cc1c(N2CCN(Cc3ccccc3)CC2)c(=O)oc2cc(O)cc(O)c12 | 100% | 44.4% |
| CCOc1cc(O)cc2oc(=O)c(N3CCN(C)CC3)c(C)c12 | 167% | 33.9% |
| Cc1c(CCN2CCN(C)CC2)c(=O)oc2cc(O)cc(O)c12 | 102% | 45.9% |
| CC(=O)Oc1cc(OC(C)=O)c2c(C)c(N3CCN(C)CC3)c(=O)oc2c1 | 102% | 46.6% |
| Cc1c(N2CCN(C(=O)c3ccccc3)CC2)c(=O)oc2cc(O)cc(O)c12 | 100% | 44.6% |
| Cc1c(N2CCN(C(=O)Nc3ccc(F)cc3)CC2)c(=O)oc2cc(O)cc(O)c12 | 104% | 46.3% |
| CCCCNC(=S)N1CCN(c2c(C)c3c(O)cc(O)cc3oc2=O)CC1 | 103% | 48.9% |
| CCOc1ccc2c(C)c(N3CCN(C)CC3)c(=O)oc2c1 | 101% | 45.6% |
